Laboratory results as given in ChEMBL document CHEMBL4339193, “Phenotypic Screening-Based Identification of 3,4-Disubstituted Piperidine Derivatives as Macrophage M2 Polarization Modulators: An Opportunity for Treating Multiple Sclerosis” (J Med Chem, 2019).
Calls of active or inactive are those of the source. The rule behind the calls is not given here.

Tests used:
BMDM [1] = assay: Modulation of M2 polarization in C57BL/6J mouse BMDM cells assessed as up regulation of CD206 expression at 300 nM measured after 24 hrs by FACS analysis; format: functional, cell-based
Procedure, shortened: (§1)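 BMDMs exposed to compound (300 nM, or a range of concentrations) for 24 h. Stained for F4/80 and CD206; % CD206+F4/80+ cells read by flow cytometry. Mean ± SEM, at least three independent experiments.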

BMDM [2] = assay: Modulation of M2 polarization in C57BL/6J mouse BMDM cells assessed as up regulation of YM1 expression at 300 nM measured after 4 to 24 hrs by Western blot analysis; format: functional, cell-based
Procedure, shortened: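 BMDMs lysed in pH 7.6 buffer with 1% Triton X-100, phosphatase inhibitor and 1 mM PMSF. Proteins separated by SDS-PAGE, blotted to PVDF and probed with anti-Arg-1, anti-Ym1 or anti-TNF-α, then ECL detection; GAPDH as loading control.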

BMDM [3] = assay: Inhibition of LPS-induced M1 polarization in C57BL/6J mouse BMDM cells assessed as down regulation of CD86 expression measured after 24 hrs by FACS analysis; format: functional, cell-based
Procedure, shortened: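 BMDMs pretreated with 50 ng/ml LPS for 24 h, then given compound (300 nM, or a range of concentrations) for 24 h. Stained for F4/80 and CD86; % CD86+F4/80+ cells read by flow cytometry. Mean ± SEM, at least three independent experiments.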

BMDM [4] = assay: Modulation of M2 polarization in C57BL/6J mouse BMDM cells assessed as up regulation of CD206 expression measured after 24 hrs by FACS analysis; format: functional, cell-based; procedure, shortened: as §1
RAW264.7 [5] = assay: Inhibition of M1 polarization in mouse RAW264.7 cells assessed as down regulation of TNFSF15 mRNA expression at 300 nM measured after 24 hrs by qRT-PCR analysis; format: functional, cell-based
RAW264.7 [6] = assay: Modulation of M2 polarization in mouse RAW264.7 cells assessed as up regulation of MRC1 mRNA expression at 300 nM measured after 24 hrs by qRT-PCR analysis; format: functional, cell-based
[7] = AUC (0 to infinity) in Sprague-Dawley rat at 10 mg/kg, iv administered as single dose by LC/MS analysis; format: ADME, organism-based; set-up: dose 10 mg/kg, time infinity, route intravenous; settings: in vivo
Procedure, shortened: (§2)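 Single dose in rats; venous blood (100 µL) drawn at 0, 0.5, 1, 2, 4, 8 and 12 h, plasma separated by centrifugation and held at -20 °C. Compound measured by LC/MS; Cmax, Tmax, t1/2 and AUC derived from the concentration–time data.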

[8] = Cmax in Sprague-Dawley rat at 10 mg/kg, iv administered as single dose by LC/MS analysis; format: ADME, organism-based; set-up: dose 10 mg/kg, route intravenous; settings: in vivo; procedure, shortened: as §2
[9] = Oral bioavailability in Sprague-Dawley rat at 50 mg/kg administered as single dose via gavage by LC/MS analysis; format: ADME, organism-based; settings: in vivo
RAW264.7 [10] = assay: Modulation of M1 polarization in mouse RAW264.7 cells assessed as change in Mcp1 mRNA expression at 300 nM measured after 24 hrs by qRT-PCR analysis relative to control; format: functional, cell-based; settings: RAW264.7, 24 h, read-out: FC
Procedure, shortened: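 RAW264.7 cells (DMEM, 10% FBS) exposed 24 h to 300 nM compound alone; LPS 50 ng/ml as positive control. Mcp1 mRNA by qRT-PCR; fold change = dosed group level / control group level.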

Mus musculus [11] = assay: (§3) Antiinflammatory activity in C57BL/6J mouse model of MOG (35 to 55 residues)/pertussis toxin/complete Freund's adjuvant-induced experimental allergic encephalomyelitis assessed as effect on Treg cell population in draining lymph nodes by measuring change in CD4 level at 200 mg/kg, ig administered daily starting from 7 days post-immunization measured after 13 to 19 days post-immunization by flow cytometry analysis; format: functional, organism-based
Procedure, shortened: (§4)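 MOG35-55/CFA EAE mice were dosed daily in saline from day 7 and sampled between days 13 and 19. Spleens and dLNs were mechanically dissociated to single cells. CNS cells came from collagenase IV digestion and a 70%/30% Percoll gradient. Cells were surface-stained with fluorochrome antibodies, including CD4, CD11b, CD11c and MHC-II, and analysed by flow cytometry.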

Mus musculus [12] = assay: as §3, with “CNS” for “draining lymph nodes”; format: functional, organism-based; procedure, shortened: as §4
BMDM [13] = assay: Antiinflammatory activity in LPS-induced C57BL/6J mouse BMDM cells assessed as suppression of M1 macrophage-stimulated CD4 positive T-cell proliferation at 300 nM preincubated for 48 hrs followed by CD4 positive T-cell addition and measured after 72 hrs by CFSE dye based FACS analysis; format: functional
Procedure, shortened: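 BMDMs given 300 nM compound with 50 ng/ml LPS for 48 h on day 5 of differentiation; drug removed day 7. Cells then cocultured 1:1 with CFSE-labelled negatively selected naïve CD4+ T cells plus 500 ng/ml anti-CD3 and 500 ng/ml anti-CD28. T-cell proliferation (CFSE MFI, % proliferated) read by flow cytometry after 72 h. Mean ± SEM, at least three independent experiments.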

[14] = biological target: T1, Signal transducer and transcription activator 6 (Mus musculus) (UniProt P52633); assay: Stimulation of STAT6 phosphorylation at […] residue in mouse RAW264.7 cells at 300 nM measured after 4 to 24 hrs by Western blot analysis; format: cell-based
T1 sequence (whole entry): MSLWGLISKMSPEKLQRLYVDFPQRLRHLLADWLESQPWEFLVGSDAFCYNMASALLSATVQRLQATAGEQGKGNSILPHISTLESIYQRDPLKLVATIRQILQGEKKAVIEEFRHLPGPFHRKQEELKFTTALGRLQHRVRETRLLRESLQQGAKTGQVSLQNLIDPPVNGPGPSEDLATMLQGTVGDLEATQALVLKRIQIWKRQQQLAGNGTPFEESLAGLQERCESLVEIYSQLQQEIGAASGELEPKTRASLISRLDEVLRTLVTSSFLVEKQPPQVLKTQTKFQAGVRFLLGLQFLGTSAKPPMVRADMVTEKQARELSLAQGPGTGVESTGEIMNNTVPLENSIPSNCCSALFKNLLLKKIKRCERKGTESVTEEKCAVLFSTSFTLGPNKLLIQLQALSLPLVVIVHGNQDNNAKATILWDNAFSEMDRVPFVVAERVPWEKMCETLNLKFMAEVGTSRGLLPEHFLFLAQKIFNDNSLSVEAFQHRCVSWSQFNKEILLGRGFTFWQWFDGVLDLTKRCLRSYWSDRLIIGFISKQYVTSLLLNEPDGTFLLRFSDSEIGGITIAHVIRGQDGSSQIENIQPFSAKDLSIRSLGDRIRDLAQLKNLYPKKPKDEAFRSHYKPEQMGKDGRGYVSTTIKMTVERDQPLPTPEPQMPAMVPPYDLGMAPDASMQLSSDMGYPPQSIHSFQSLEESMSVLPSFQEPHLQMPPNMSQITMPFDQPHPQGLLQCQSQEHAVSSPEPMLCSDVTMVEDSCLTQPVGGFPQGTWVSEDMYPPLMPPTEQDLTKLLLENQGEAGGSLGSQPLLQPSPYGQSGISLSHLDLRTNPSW
Procedure, shortened: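 Cell lysates separated by SDS-PAGE, transferred to PVDF and probed for Akt, p-Akt(308), p-Akt(473), Stat3, p-Stat3(Y705), Stat6 and p-Stat6; ECL detection, GAPDH as loading control.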

Cl.Cn1ncc(Cl)c1-c1ccc(C(=O)N[C@@H]2CNCC[C@H]2c2cccc(F)c2)cc1
Activity (BMDM [1]): Active | Activity (BMDM [2]): Active | inhibition (BMDM [3]): Dose-dependent effect | Activity (BMDM [4]): Dose-dependent effect | inhibition (RAW264.7 [5]): Active | Activity (RAW264.7 [6]): Active | AUC(0-inf) [7]: 1870 ng·h/mL | Cmax [8]: 1000 ng/mL | bioavailability [9]: 50.6% | fold induction at 0.3 µM (RAW264.7 [10]): 1.47 | Activity (Mus musculus [11]): inactive | Activity (Mus musculus [12]): inactive | Activity (BMDM [13]): Active | Activity [14]: inactive
